ChEMBL document CHEMBL3286351, “Antibacterial evaluation of structurally amphipathic, membrane active small cationic peptidomimetics: synthesized by incorporating 3-amino benzoic acid as peptidomimetic element” (Eur J Med Chem, 2014)
In brackets after ≈: the same amount, converted by molar mass. Activity calls are given as the source filed them. The rule behind the calls is not given here. Where a SMILES comes first, the peptide text is derived from it. [ ]: non-standard residue; d: D form. 3Abz = Nc1cccc(C(=O)O)c1; Orn = NCCC[CH](N)C(=O)O

Tests used:
[1] = system: Staphylococcus epidermidis; test: Antibacterial activity against methicillin-resistant Staphylococcus epidermidis ATCC 51625 assessed as growth inhibition after 18 hrs by CLSI microdilution broth assay; type: functional; settings: ATCC 51625, 18 h
Method in brief: (§1)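 Modified CLSI broth microdilution in Mueller-Hinton broth. Wells held 90 µL of about 2 × 10^5 CFU/mL inoculum plus 10 µL of serially diluted peptidomimetic, range 0.7-100 µg/mL. Plates were incubated overnight with agitation at 37 °C and absorbance read at 600 nm after 18 h. Controls: inoculum without compound, and uninoculated broth. Run in triplicate.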

[2] = Induction of hemolysis in human RBC assessed as hemoglobin release after 1 hr by microtiter plate reader analysis; type: cell-based, Erythrocyte; settings: for HC10: erythrocyte, 1 h; for HC50 at 1 h: red blood cells
Method in brief: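 Freshly isolated human RBCs washed three times in PBS (35 mM phosphate, 150 mM NaCl, pH 7.2) and used as a 4% (v/v) suspension. Mixed 1:1 with twofold serial dilutions of compound, incubated 1 h at 37 °C without agitation, then centrifuged. Supernatant A540 read. PBS defined 0% and 1% Triton X-100 defined 100% lysis; HC50 and HC10 derived.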

[3] = Selectivity ratio of HC50 for hemolysis in human RBC to MIC for Staphylococcus aureus
HaCaT [4] = test: Cytotoxicity against human HaCaT cells assessed as decrease in cell viability after 24 hrs by MTT assay; type: cell-based
Method in brief: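 HaCaT keratinocytes grown as a monolayer in DMEM with 10% FBS and penicillin/streptomycin, 37 °C, 5% CO2. Seeded 24 h, then exposed to compound for 24 h. MTT (5 mg/mL stock in PBS) added for 4 h; formazan dissolved in isopropanol and read at 570 nm. Growth inhibition calculated relative to medium-only controls. Two independent experiments in triplicate.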

HaCaT [5] = test: Cytotoxicity against human HaCaT cells at 100 to 500 ug/ml after 24 hrs by LDH release assay; type: cell-based
Method in brief: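 HaCaT cells (DMEM with 10% FBS, 37 °C, 5% CO2) seeded for 24 h, then treated with varying concentrations for 24 h. LDH measured at 490 nm in both supernatant and trypsinized cell lysate with a non-radioactive kit. % release = supernatant/(supernatant + lysate) × 100. Two independent experiments in triplicate.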

[6] = (§2) Stability in human plasma assessed as compound degradation after 24 hrs by RP-HPLC analysis; type: ADME, cell-free; settings: read-out: Drug degradation
Method in brief: (§3)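 Compound (1 mg/mL stock in water; 50 µL) added to 1 mL fresh heparinized human plasma and held at 37 °C. Samples taken at 30 min, 1, 2, 6, 12 and 24 h. Proteins precipitated with 95% ethanol, cooled at 4 °C for 15 min and centrifuged at 18,000 g. Supernatant analyzed by RP-HPLC with UV detection at 280 nm.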

[7] = Stability in human plasma assessed as compound degradation after 30 mins by RP-HPLC analysis; type: ADME, cell-free; settings: read-out: Drug degradation; method in brief: as §3
Plasma [8] = test: Stability in human plasma assessed as compound degradation after 12 hrs by RP-HPLC analysis; type: ADME, cell-free; method in brief: as §3
trypsin = test: Proteolytic stability assessed as trypsin (unknown origin)-mediated compound degradation by measuring compound remaining after 4 days by RP-HPLC analysis; type: ADME; settings: human, trypsin; read-out: Stability
Method in brief: (§4)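 Compound at 1 mg/mL in 0.1 M NH4HCO3 (pH 8.2) combined with trypsin or α-chymotrypsin solution (1 mg enzyme per 50 mL of the same buffer) at 37 °C. Aliquots taken over time and quenched with 10% formic acid. Remaining compound quantified by C18 RP-HPLC. An enzyme-free control was run for each test.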

alpha chymotrypsin = test: Proteolytic stability assessed as alpha chymotrypsin (unknown origin)-mediated compound degradation by measuring compound remaining after 4 days by RP-HPLC analysis; type: ADME; settings: human, read-out: Stability; method in brief: as §4
[9] = Retention time of the compound by HPLC analysis; type: physicochemical
Method in brief: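 Analytical RP-HPLC on a C18 column (5 µm, 4.6 × 250 mm) at room temperature. Run a linear gradient of 0.5-60% acetonitrile containing 0.05% TFA against water containing 0.05% TFA at 0.5 mL/min.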

Escherichia coli [10] = test: Antibacterial activity against Escherichia coli MTCC 723 assessed as growth inhibition after 18 hrs by CLSI microdilution broth assay; type: functional; settings: MTCC 723, 18 h
Pseudomonas aeruginosa = test: Antibacterial activity against Pseudomonas aeruginosa MTCC 2295 assessed as growth inhibition after 18 hrs by CLSI microdilution broth assay; type: functional; settings: MTCC 2295, 18 h
Staphylococcus aureus [11] = test: Antibacterial activity against Staphylococcus aureus MTCC 3160 assessed as growth inhibition after 18 hrs by CLSI microdilution broth assay; type: functional; settings: MTCC 3160, 18 h
Bacillus subtilis = test: Antibacterial activity against Bacillus subtilis MTCC 2763 assessed as growth inhibition after 18 hrs by CLSI microdilution broth assay; type: functional; settings: MTCC 2763, 18 h
Staphylococcus aureus [12] = test: Antibacterial activity against methicillin-resistant Staphylococcus aureus ATCC BAA-1720 assessed as growth inhibition after 18 hrs by CLSI microdilution broth assay; type: functional; settings: ATCC BAA-1720, 18 h; method in brief: as §1
Staphylococcus aureus [13] = test: Bactericidal activity against Staphylococcus aureus MTCC 3160 assessed as number of bacteria at 4 times MIC measured within 30 mins by time kill assay (reference value: 10^6 CFU/ml); type: functional
Method in brief: (§5)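 Time-kill assay. […] Aliquots taken at fixed intervals were serially diluted and plated on Mueller-Hinton agar. CFU were counted after 24 h at 37 °C. Two independent experiments, each in triplicate.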

Escherichia coli [14] = test: Bactericidal activity against Escherichia coli MTCC 723 assessed as number of bacteria at 4 times MIC measured within 30 mins by time kill assay (reference value: 10^6 CFU/ml); type: functional; method in brief: as §5
Lipid bilayer [15] = test: Membrane permeabilization in bacterial membrane model consisting large unilamellar vesicle of dipalmitoylphosphatidylcholine:dipalmitoylphosphatidylglycerol at ratio of 7:3 assessed as calcein release at 15 ug/ml after 20 mins by fluorescence assay; type: cell membranes
Method in brief: (§6)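 LUVs of DPPC:DPPG 7:3 (w/w) loaded with 70 mM calcein (150 mM NaCl, 0.1 mM EDTA, pH 7.4). Made by freeze-thaw and extrusion through 100 nm filters; free dye removed on Sephadex G-50; diameter 110-130 nm. Diluted to 40 µM lipid and exposed to 5-15 µg/mL compound. Fluorescence read at ex 490/em 520 nm each minute for 20 min, then every 10 min. Triton X-100 defined 100% release.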

Lipid bilayer [16] = test: Membrane permeabilization in bacterial membrane model consisting large unilamellar vesicle of dipalmitoylphosphatidylcholine:dipalmitoylphosphatidylglycerol at ratio of 7:3 assessed as calcein release at 5 ug/ml after 50 mins by fluorescence assay; type: cell membranes; method in brief: as §6
Lipid bilayer [17] = test: Membrane permeabilization in bacterial membrane model consisting large unilamellar vesicle of dipalmitoylphosphatidylcholine:dipalmitoylphosphatidylglycerol at ratio of 7:3 assessed as calcein release after 5 mins by fluorescence assay; type: cell membranes; method in brief: as §6
[18] = Membrane permeabilization in mammalian membrane model consisting large unilamellar vesicle of dipalmitoylphosphatidylcholine:cholesterol at ratio of 10:1 assessed as calcein release at 15 ug/ml after 5 mins by fluorescence assay; type: cell membranes
Method in brief: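 LUVs of DPPC/cholesterol 10:1 (w/w) loaded with calcein, extruded through 100 nm filters, and cleared of free dye on Sephadex G-50. Diluted to 40 µM lipid in calcein-free buffer (150 mM NaCl, 0.1 mM EDTA). Calcein release read at ex 490/em 520 nm, normalized to Triton X-100 lysis.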

Escherichia coli [19] = test: Induction of membrane damage in Escherichia coli at 4 times MIC after 2 hrs by DAPI/propidium iodide staining based fluorescence microscopy; type: functional, organism-based
Method in brief: (§7)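 Stained with PI (5 µg/mL) for 15 min in the dark at 0 °C, washed, then DAPI (10 µg/mL) for 15 min in the dark at 0 °C. Untreated cells processed identically as controls. Imaged by fluorescence microscopy with a 60× oil objective.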

Staphylococcus aureus [20] = test: Induction of membrane damage in Staphylococcus aureus at 4 times MIC after 2 hrs by DAPI/propidium iodide staining based fluorescence microscopy; type: functional, organism-based; method in brief: as §7
Staphylococcus aureus [21] = test: Antibacterial activity against Staphylococcus aureus MTCC 3160 assessed as growth inhibition treated for 16 days by two-fold dilution assay; type: functional, organism-based
Staphylococcus aureus [22] = test: Antibacterial activity against methicillin-resistant Staphylococcus aureus ATCC BAA-1720 assessed as growth inhibition treated for 16 days by two-fold dilution assay; type: functional, organism-based
Method in brief: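 Serial-passage resistance study. Start from the initial MIC by broth microdilution, then expose cells to doubling dilutions in triplicate wells. After each 18 h incubation, pool the wells with the highest concentration still showing visible growth and re-inoculate at about 2 × 10^6 CFU/mL.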

Plasma [23] = test: Stability in human plasma assessed as compound degradation after 1 hr by RP-HPLC analysis; type: ADME, cell-free; method in brief: as §3
[24] = Stability in human plasma assessed as compound degradation after 2 hrs by RP-HPLC analysis; type: ADME, cell-free; settings: read-out: Drug degradation; method in brief: as §3
Plasma [25] = test: as §2; type: ADME, cell-free; settings: 24 h; method in brief: as §3
[26] = Proteolytic stability assessed as trypsin (unknown origin)-mediated compound degradation after 36 hrs by RP-HPLC analysis; type: ADME; settings: human; method in brief: as §4
[27] = Proteolytic stability assessed as alpha chymotrypsin (unknown origin)-mediated compound degradation after 24 hrs by RP-HPLC analysis; type: ADME; settings: human; method in brief: as §4

| SMILES | MIC [1] [µg/mL] | HC10 [2] [µg/mL] | HC50 at 1 h [2] [µg/mL] | Selectivity ratio [3] | Activity (HaCaT [4]) | Activity (HaCaT [5]) | metabolised at 0.5 h [7] [%] | remaining at 96 h (trypsin) [%] | remaining at 96 h (alpha chymotrypsin) [%] | Retention_time [9] [min] | MIC (Escherichia coli [10]) [µg/mL] | MIC (Pseudomonas aeruginosa) [µg/mL] | MIC (Staphylococcus aureus [11]) [µg/mL] | MIC (Bacillus subtilis) [µg/mL] | MIC (Staphylococcus aureus [12]) [µg/mL] | Stability (Plasma [25]) | further results |
| --- | --- | --- | --- | --- | --- | --- | --- | --- | --- | --- | --- | --- | --- | --- | --- | --- | --- |
| N=C(N)NCCCC(NC(=O)C(Cc1c[nH]c2ccccc12)NC(=O)C(Cc1c[nH]c2ccccc12)NC(=O)C(CCCNC(=N)N)NC(=O)C(N)Cc1c[nH]c2ccccc12)C(N)=O (configuration not stated) (H-WRWWR-NH2; configuration not given here) | 20 (≈ 22.5 µM) | 60 | 200 | 13.3 | Dose-dependent effect | Toxic | 5.31 | 21 | 44 | 30.604 | 40 (≈ 45 µM) | 70 (≈ 78.8 µM) | 15 (≈ 16.9 µM) | 50 (≈ 56.3 µM) | 17.5 (≈ 19.7 µM) |  | metabolised at 24 h [6]: 18%; Stability (Plasma [8]): Stable |
| N=C(N)NCCCC(NC(=O)C(Cc1c[nH]c2ccccc12)NC(=O)c1cccc(NC(=O)C(Cc2c[nH]c3ccccc23)NC(=O)C(CCCNC(=N)N)NC(=O)C(N)Cc2c[nH]c3ccccc23)c1)C(N)=O (configuration not stated) (H-WRW[3Abz]WR-NH2; configuration not given here) | 5 (≈ 4.96 µM) | 80 | 310 | 62 | Dose-dependent effect | Toxic |  | 65 | 70 | 27.34 | 7.5 (≈ 7.45 µM) | 12.5 (≈ 12.4 µM) | 5 (≈ 4.96 µM) | 20 (≈ 19.9 µM) | 5.5 (≈ 5.46 µM) | Stable | CFU/ml (Staphylococcus aureus [13]): 1000; CFU/ml (Escherichia coli [14]): 1000; Activity (Lipid bilayer [15]): 47%; Activity (Lipid bilayer [16]): 19%; Activity (Lipid bilayer [17]): Dose-dependent effect; Activity [18]: inactive; Activity (Escherichia coli [19]): Active; Activity (Staphylococcus aureus [20]): Active; inhibition (Staphylococcus aureus [21]): Active; inhibition (Staphylococcus aureus [22]): Active; Stability (Plasma [23]): Stable; metabolised at 2 h [24]: 6.58%; Stability [26]: Stable; Stability [27]: Stable |
| NCCCC(NC(=O)C(Cc1c[nH]c2ccccc12)NC(=O)C(Cc1c[nH]c2ccccc12)NC(=O)C(CCCN)NC(=O)C(N)Cc1c[nH]c2ccccc12)C(N)=O (configuration not stated) (H-W[Orn]WW[Orn]-NH2; configuration not given here) | 70 (≈ 87.1 µM) | 65 | 225 | 4.5 | Dose-dependent effect | Toxic | 4.72 | 82 | 44 | 28.309 | 70 (≈ 87.1 µM) | 150 (≈ 187 µM) | 50 (≈ 62.2 µM) | 120 (≈ 149 µM) | 50 (≈ 62.2 µM) | Stable |  |
